Furin inhibitor – blocks human furin protease activity. P09958. purified furin, fluorogenic substrate cleavage. AID 463115. inhibition, % at 20 µM or 30 µM. 220,000 tested, 0.061% active; in the data active = inhibition above about 25%
Target sequence (P09958 108-714 limits assumed): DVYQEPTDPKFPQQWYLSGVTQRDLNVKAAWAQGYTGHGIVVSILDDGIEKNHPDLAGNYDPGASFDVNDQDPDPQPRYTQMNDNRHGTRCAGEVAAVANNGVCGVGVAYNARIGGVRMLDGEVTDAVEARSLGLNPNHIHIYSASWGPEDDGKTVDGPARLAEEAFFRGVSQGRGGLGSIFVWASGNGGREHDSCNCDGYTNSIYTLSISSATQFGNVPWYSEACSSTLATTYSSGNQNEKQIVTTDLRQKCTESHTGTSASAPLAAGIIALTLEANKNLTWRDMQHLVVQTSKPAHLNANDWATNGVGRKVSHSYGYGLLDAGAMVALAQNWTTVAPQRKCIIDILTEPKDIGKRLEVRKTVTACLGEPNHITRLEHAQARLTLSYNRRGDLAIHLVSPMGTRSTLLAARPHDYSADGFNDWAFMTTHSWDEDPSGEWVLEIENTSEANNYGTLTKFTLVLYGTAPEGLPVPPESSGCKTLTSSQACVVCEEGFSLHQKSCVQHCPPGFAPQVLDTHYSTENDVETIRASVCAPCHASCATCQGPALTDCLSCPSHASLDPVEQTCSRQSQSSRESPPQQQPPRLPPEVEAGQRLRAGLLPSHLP
Insulin prom up – MIN6 insulin promoter up-regulation; MIN6 insulin promoter-GFP reporter, high-content imaging; stronger effect = higher value; z-score at 5 µM; 190,000 tested, 0.3% active; AID 1625;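 active = z-score above 3 at 5 µM with at least 500 cells counted in the well; inconclusive = wells under 500 cells, flagged as cytotoxic or low count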
Autophagy mod – modulators of autophagy; MEF GFP-LC3 puncta imaging; test concentration mostly 10 µM; calls only at 10 µM (by protocol); 190,000 tested, 0.98% active;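 active = percentage of spot-positive cells more than 3 SD above its plate mean, without a fluorescence outlier flag or 80% toxicity; inconclusive = no clear call, values can overlap the other calls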;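 note: spot-positive cell cutoff set from DMSO-treated cells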
MT stabilize HCS – microtubule stabilizers in HeLa cells; 200,000 tested, 0.83% active; HeLa tubulin immunostaining HCS, 24 h; share of cells brighter than vehicle mean+2SD; AID 2205; % tubulin-high responders, % at 10 µM;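 active = plate Z-score above 3 for both tubulin-high and condensed-nucleus cell shares, with cell loss under 80%, at 10 µM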;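 note: anti alpha tubulin signal scored within the nucleus-defined area of each cell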
HSV replic up – increases HSV replication in cells; HSV replication augmentation in cells, fold increase; maximum fold increase; AID 1956; 220,000 tested, 0.005% active; in the data active = maximum fold increase above about 1.5; inconclusive = no clear call, values can overlap the other calls; tested in PC3 cells
b-catenin transl – alters nuclear translocation of beta-catenin in HeLa cells; nuclear translocation activity, % at 5 µM; 190,000 tested, 0.3% active; immunofluorescence imaging;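 active = nuclear translocation activity above 50% at 5 µM, with a well cell count of 50 or more; inconclusive = wells under 50 cells across six images, flagged as toxic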;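 note: per-cell ratio of nuclear to cytoplasmic median beta-catenin stain intensity; plate controls were DMSO negative control for no effect and GSK-3 inhibitor IX positive control for full effect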
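Test system: human HeLa cell line; Doses: 5 µM primary, 0.02–20 µM confirmation; Incubation: 24 h compound exposure, 37°C; Detection: beta-catenin immunofluorescence imaging with DAPI; Read-out: beta-catenin nuclear/cytoplasmic ratio, % activation.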
* = called active by the depositor. Only some compounds are listed: those with a hit (about 1.9% of all), similar ones and a draw of the others.

`CCOc1cc(C)c(C(C)C)cc1S(=O)(=O)n1cnc(C)c1` gave Furin inhibitor -24, Insulin prom up -0.08, Autophagy mod inactive, MT stabilize HCS 18*, HSV replic up inactive and b-catenin transl 0.
`O=C(Nc1ccc(C2CCCCC2)cc1)C1CCCN(c2ncccn2)C1` (centres undefined) gave Insulin prom up 3.8*, HSV replic up inactive and b-catenin transl 3.
`CN(C)c1ccc(/C=N\NC(=O)c2ccc(Cn3cc(Cl)cn3)cc2)cc1` gave Furin inhibitor -9, Insulin prom up -0.1, Autophagy mod inactive, MT stabilize HCS 29*, HSV replic up inactive and b-catenin transl -3.
`CC1CCc2c(sc3ncn(CC(=O)N4CCCCC4)c(=O)c23)C1` (centres undefined) gave Furin inhibitor -22, Insulin prom up -1.2, Autophagy mod inactive, MT stabilize HCS 3, HSV replic up inactive and b-catenin transl -2.
Screening CSc1nc(N(C)NC(=O)c2ccc(F)cc2)c2ccccc2n1 returned Furin inhibitor -19, Insulin prom up -0.05, Autophagy mod inactive, MT stabilize HCS 33*, HSV replic up inactive and b-catenin transl 3.
CC1C/C(=C\c2cccnc2)C(=O)/C(=C/c2cccnc2)C1 (centres undefined) was read as Furin inhibitor 2, Insulin prom up -1.6, Autophagy mod inactive, MT stabilize HCS 32*, HSV replic up inactive and b-catenin transl 0.
For O=C1NC(CCc2ccccc2)C(=O)N1Cc1ccc(Br)cc1 (centres undefined) the results were Furin inhibitor -19, Insulin prom up 0.51, Autophagy mod active, MT stabilize HCS 5, HSV replic up inactive and b-catenin transl -1.
O=C(CCN1CCN(c2ccccc2)CC1)N/N=C/c1ccccc1OC(F)F was read as Furin inhibitor -7, Insulin prom up 0.01, Autophagy mod active, MT stabilize HCS 5 and HSV replic up inactive.
COc1ccc(CNCC(=O)Nc2cccc(S(N)(=O)=O)c2)cc1 was read as Furin inhibitor -23, Insulin prom up 0.2, Autophagy mod inactive, MT stabilize HCS 4, HSV replic up inactive and b-catenin transl 0.
C[C@@H]1CCC[C@@]2(O[C@H](CCO)C[C@H](O)[C@H]2O)O1 was read as HSV replic up inactive.
Cc1c(C(=O)O)[nH]c2c1C(=O)CC(c1ccccc1)C2 (centres undefined) was read as Furin inhibitor -15, Insulin prom up 1.4, Autophagy mod inactive, MT stabilize HCS 3, HSV replic up inactive and b-catenin transl 0.
Cc1cc2cc(CCNC(=O)C(=O)c3c[nH]c4ccccc34)c(=O)[nH]c2cc1C was read as Furin inhibitor -9, Insulin prom up -0.78, Autophagy mod inactive, MT stabilize HCS 4, HSV replic up inactive and b-catenin transl 1.
For Cc1cc(Oc2ccccc2)nc(N)n1 the results were Furin inhibitor -11, Insulin prom up -0.44, Autophagy mod inactive, MT stabilize HCS 3, HSV replic up inactive and b-catenin transl 2.
`C=CCc1cccc(/C=N/NC(=O)C(C)Nc2ccc(C)cc2)c1O` (centres undefined) gave Furin inhibitor -20, Insulin prom up inconclusive, Autophagy mod inactive, MT stabilize HCS 3, HSV replic up inactive and b-catenin transl -3.
Screening CCOCc1[nH]c(=S)[nH]c(=O)c1Cc1ccc(OCC(C)C)cc1 returned Furin inhibitor -30, Autophagy mod inactive, MT stabilize HCS 1, HSV replic up inactive and b-catenin transl 1.
`COCCNC(=O)c1ccc(Cn2c(=S)[nH]c3cc4c(cc3c2=O)OCO4)cc1` gave Furin inhibitor -10, Insulin prom up -0.33, Autophagy mod inactive, MT stabilize HCS 6, HSV replic up inactive and b-catenin transl -3.
COc1ccc(C2CC(=O)N3C(=C2C#N)SCC3(O)c2ccccc2)cc1 (centres undefined) was read as Furin inhibitor -21, Insulin prom up -1.4, Autophagy mod inactive, MT stabilize HCS 3, HSV replic up inactive and b-catenin transl -6.
O=c1cc(N2CCN(c3ccccc3Cl)CC2)[nH]c(=O)n1Cc1ccc(F)cc1 was read as Furin inhibitor -25, Insulin prom up 1.1, HSV replic up inactive and b-catenin transl 1.
`O=C(CN1CCOCC1)Nc1ncc(Cc2ccccc2Cl)s1` gave Furin inhibitor -20, Insulin prom up 0.3, Autophagy mod inactive, MT stabilize HCS 1, HSV replic up inactive and b-catenin transl 2.
O=C(NCc1cccnc1)C1CCCN(S(=O)(=O)c2ccccc2)C1 (centres undefined) was read as Furin inhibitor -25, Insulin prom up 1.4, Autophagy mod inactive, MT stabilize HCS 3, HSV replic up inactive and b-catenin transl -2.
`COc1ccc(-c2[nH]ncc2N=Nc2ccccc2)cc1` gave Furin inhibitor -28, Insulin prom up 0.1, Autophagy mod inactive, MT stabilize HCS 19* and b-catenin transl 89*.
Screening CC(C)C(NC(=O)C12CC3CC(CC(C3)C1)C2)C(=O)N/N=C/C1=C(N2CCOCC2)C(=C\c2ccc([N+](=O)[O-])cc2)/CC1 (centres undefined) returned Furin inhibitor 3, Insulin prom up 0.27, Autophagy mod active, MT stabilize HCS 3, HSV replic up inactive and b-catenin transl 1.
For O=c1[nH]c(CN2CCN(c3ccccc3)CC2)nc2scc(-c3ccccc3)c12 the results were Furin inhibitor -4, Insulin prom up 0.23, Autophagy mod inactive, MT stabilize HCS 20* and HSV replic up inactive.
Cc1ccc2c(c1)-c1c(ssc1=S)C(C)(C)N2C(=O)c1ccco1 was read as Furin inhibitor -14, Insulin prom up -0.88, Autophagy mod inactive, MT stabilize HCS 37*, HSV replic up inactive and b-catenin transl -2.
COc1ccc(C(=O)N(C)C2CCN(C)CC2)cc1S(=O)(=O)Nc1cc(Cl)ccc1Cl was read as Furin inhibitor -13, Insulin prom up -0.15, HSV replic up inactive and b-catenin transl -3.
`Cn1c(=O)oc2cc(S(=O)(=O)N3CCC(C(=O)NCc4ccc(F)cc4)CC3)ccc21` gave Furin inhibitor -9, Insulin prom up 0.57, Autophagy mod active, MT stabilize HCS 4 and HSV replic up inactive.
For O=c1c2ccccc2c(-c2ccccc2)nn1-c1cc(Cl)cc(Cl)c1 the results were Furin inhibitor -14, Insulin prom up -0.18, HSV replic up inactive and b-catenin transl 0.
CCOc1cc(C(=O)Nc2cnccn2)cc(OCC)c1OCC was read as Furin inhibitor -11, Autophagy mod inactive, MT stabilize HCS 38*, HSV replic up inactive and b-catenin transl 4.
For O=C(NC1CCCCC1)N1CCC(c2nc(-c3ccc(S(=O)(=O)N4CCCC4)cc3)no2)CC1 the results were Furin inhibitor -22, Insulin prom up 0.43, Autophagy mod inactive, MT stabilize HCS 35*, HSV replic up inactive and b-catenin transl 1.
Screening c1ccc2c(NCCCN3CCOCC3)c3ccccc3nc2c1 returned Furin inhibitor -17, Insulin prom up -0.8, Autophagy mod active, MT stabilize HCS 34*, HSV replic up inactive and b-catenin transl 1.
`CCOC(=O)N1CCN(/C=C(\C#N)c2nc3ccccc3s2)CC1` gave Furin inhibitor 11, Autophagy mod active, MT stabilize HCS 4, HSV replic up inactive and b-catenin transl -5.
`O=C(Nc1ccc(Cl)cn1)C1COc2ccccc2O1` (centres undefined) gave Furin inhibitor -28, Autophagy mod inactive, MT stabilize HCS 3, HSV replic up inactive and b-catenin transl -2.
